Runt-CBFb FRET – inhibitors of human RUNX1 Runt domain binding to CBFb; Q01196+Q13951; Cerulean-Runt/Venus-CBFb FRET ratio 530/480, 1 h; inhibition, % at 20 µM; 220,000 tested, 0.46% active; AID 1496;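 active = inhibition over about 50% at 20 µM in the single-dose screen, limit read from the data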;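 also: 0% = DMSO wells and 100% = excess unlabeled CBFb competitor control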
Target sequence (Q01196 whole entry, looked up, the tested form may be a part): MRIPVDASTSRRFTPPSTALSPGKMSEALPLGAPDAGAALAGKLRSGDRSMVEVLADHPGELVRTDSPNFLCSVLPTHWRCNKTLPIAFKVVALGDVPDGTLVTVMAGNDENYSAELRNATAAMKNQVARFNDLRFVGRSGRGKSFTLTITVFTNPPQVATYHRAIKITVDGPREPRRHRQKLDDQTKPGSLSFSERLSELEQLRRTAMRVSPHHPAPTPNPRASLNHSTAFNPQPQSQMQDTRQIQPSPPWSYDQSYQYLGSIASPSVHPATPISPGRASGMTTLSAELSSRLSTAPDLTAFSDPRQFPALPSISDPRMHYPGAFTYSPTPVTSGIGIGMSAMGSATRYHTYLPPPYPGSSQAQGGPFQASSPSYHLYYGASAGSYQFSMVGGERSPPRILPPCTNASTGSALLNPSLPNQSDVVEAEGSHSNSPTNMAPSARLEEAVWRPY
Target sequence (Q13951 whole entry, looked up, the tested form may be a part): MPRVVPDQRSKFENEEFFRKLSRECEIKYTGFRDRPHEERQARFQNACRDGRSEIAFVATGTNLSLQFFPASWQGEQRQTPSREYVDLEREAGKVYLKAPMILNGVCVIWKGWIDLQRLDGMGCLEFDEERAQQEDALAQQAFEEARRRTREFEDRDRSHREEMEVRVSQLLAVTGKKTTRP
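Assay system: Cerulean-tagged RUNX1 Runt domain (FRET donor) fusion protein / Amount: 100 nM each of Venus-CBFb and Cerulean-Runt domain / Medium: Tris buffer pH 7.5 with salts and BSA / Also added: Venus-CBFb 100 nM / Schedule: 1 h complex formation plus 1 h compound treatment, room temperature / Signal: FRET fluorescence / Read-out: loss of energy transfer signal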
Runt-SMMHC FRET – blocks binding of human RUNX1 Runt domain to CBFb-SMMHC; Q01196+Q13951; Cerulean-Runt/Venus-CBFb-SMMHC FRET ratio 530/480, 1 h; inhibition, % at 20 µM; 220,000 tested, 0.74% active; AID 1434;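 active = mean inhibition across duplicate retests at 20 µM reaching about 50%, limit read from the data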;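 also: 0% = DMSO wells and 100% = wells with excess untagged CBFb-SMMHC; inhibitors lower the FRET ratio by blocking Runt binding to CBFb-SMMHC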
Hck-Nef inh – human Hck-Nef kinase inhibition; P08631; Recombinant Hck-YEEI plus Nef, Z-Lyte FRET kinase assay; inhibition, % at 20 µM; 220,000 tested, 0.68% active;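 active = Hck-Nef kinase inhibition above about 50%, limit read from the data; inactive = inhibition below that limit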;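 also: 0% = DMSO with Hck plus Nef and 100% = Hck alone without Nef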
RanGTP-Impb inh – inhibitors of RanGTP-importin-beta interaction, primary screen, biochemical, FRET, CFP-Ran, YFP-importin-beta, homogeneous; cell-free CFP-Ran/YFP-importin-beta FRET ratio; inhibition, % (test concentration not listed); 300,000 tested, 1.1% active; AID 2216;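 active = more than half of the replicate wells show a fall in the fluorescence ratio signal beyond about 16%, limit read from the data, passing the limit was not always enough; inconclusive = exactly half of the replicate wells pass the set limit; inactive = fewer than half of replicates pass the limit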;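 also: 0% = DMSO wells and 100% = Ran loaded with GDP instead of GTP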
Runt-CBFb TRFRET – inhibitors of human RUNX1 Runt domain binding to CBFb | shares compounds with Runt-CBFb FRET | TR-FRET RUNX1 Runt domain-CBFb binding | inhibition, % at 20 µM | 480 tested, 20% active | AID 1502; in the data active = inhibition above about 40%
YIC counter – counter-screen YIC FRET for RanGTP-importin-beta inhibitors | shares compounds with RanGTP-Impb inh | Purified YIC probe, intramolecular FRET ratio YFP/CFP | IC50, µM | 1,000 tested, 40% active | AID 435026;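 active = fitted half-maximal inhibitory concentration no more than tenfold above the top dose tested; inconclusive = flat fit with 30 to 70% activity, or poor fit; inactive = half-maximal concentration beyond tenfold above the top dose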
Hck-Nef confirm – confirmation of Hck-Nef kinase inhibitors. calls only at 10 µM. Recombinant Hck-YEEI:Nef, Z-Lyte FRET kinase assay. shares compounds with Hck-Nef inh. AID 463188. 1,300 tested, 28% active;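 active = average inhibition of at least 50%, with Z-scores no higher than 3 in both the phospho-tyrosine peptide and fluorescence counterscreens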
* hit, by the source's call; i = inactive; ? = inconclusive; . = no result shown; + = active, no number. This is a sample that favours compounds with a hit; in the whole collection about 1.7% have one here.

SMILES | Runt-CBFb FRET | Runt-SMMHC FRET | Hck-Nef inh | RanGTP-Impb inh | Runt-CBFb TRFRET | others
COc1ccc2cc(-c3nc4ccccc4n3C)c(=O)oc2c1 | 60* | 127* | 2 | 44* | 24 | YIC counter=11*
C=CCn1c(-c2cccs2)nc2nc3ccccc3nc21 | 55* | 126* | 72* | 12 | -15 | Hck-Nef confirm=i
CCOC(=O)c1sc(Nc2nc3c(OC)cccc3s2)nc1C | 84* | 82* | 67* | 2 | 5 | Hck-Nef confirm=i
CCN1CCN(Cc2c(O)c(Cl)cc3c(C)cc(=O)oc23)CC1 | 94* | 168* | 149* | 27* | 18 | YIC counter=39*
Cc1c(O)ccc2c3c(c(=O)oc12)CCC(C)C3 (centres undefined) | 66* | 118* | 28 | 37* | 20 | YIC counter=14*
Cc1ccc(NC(=O)OCc2cccs2)cc1 | . | . | . | -6 | .
CCCc1cc(=O)oc2c(CN3CCCC3)c(O)ccc12 | 54* | 122* | 93* | 9 | -13
COC(C[C@H]1O[C@H]1[C@H](O)COCc1ccccc1)OC | 0 | 3 | 31 | -4 | .
O=C(O)c1cc(N2N=C(C(F)(F)F)/C(=C/C=C/c3ccco3)C2=O)ccc1Cl | 53* | 39 | 97* | . | 92* | Hck-Nef confirm=+
CN1/C(=C\C=N\O)C(C)(C)c2ccccc21 | 0 | 0 | -9 | 4 | .
COC(=O)c1ccc(C(=O)OC)c(N)c1 | 68* | 110* | 86* | . | 43*
COc1ccc(C(=O)c2cc3ccc(O)cc3oc2=O)cc1 | 88* | 88* | 31 | 48* | 17 | YIC counter=15*
COc1ccc(C(=O)NCCNc2nc3cc(C)c(C)cc3cc2C)cc1 | . | . | . | 6 | .
CN(C)C(=O)COc1ccc2c3c(c(=O)oc2c1)CCCC3 | . | . | . | 5 | .
CC(=O)Nc1ccc(/C=N/NC(=O)c2cccc(S(=O)(=O)N3CCOCC3)c2)cc1 | 0 | 3 | 5 | -1 | .
CCCN1CCN(C(=O)CCc2nnc3ccc(N4CCN(c5cccc(OC)c5)CC4)nn23)CC1 | . | . | . | 4 | .
Cc1ccc(-c2ccc(/C=N/N3C(=O)C4C5C=CC(CC5)C4C3=O)o2)c([N+](=O)[O-])c1 (centres undefined) | 11 | 1 | 0 | -4 | .
COc1cccc(C(=O)NN=C2CCCC2)c1 | . | . | . | 1 | .
COC(=O)c1ccc(C(=O)OC)c(NC(=O)Oc2ccccc2)c1 | 66* | 132* | 58* | 14 | 36
Cc1c(C)c2cc(Cl)c(O)c(CN3CCCC(C)C3)c2oc1=O (centres undefined) | 84* | 139* | 81* | ? | 33
O=C1NC(=S)S/C1=C1\Sc2ccccc2N1CCCS(=O)(=O)O | 88* | 123* | 2 | 27* | 27 | YIC counter=15*
CC(=O)N=c1c(C#N)cc2c(=O)n3ccccc3nc2n1CCCOC(C)C | 76* | 82* | 56* | 102* | 38
COc1cc(C(=O)NCCN2C(=O)S/C(=C\c3ccc(F)cc3)C2=O)ccc1OCC(=O)N1CCOCC1 | -3 | -1 | 1 | -5 | .
Cc1ccc(SCCNS(=O)(=O)c2ccc3c(c2)OCCO3)cc1 | -4 | -3 | 1 | 3 | .
Cc1ccc2nc(N3CCN(C(=O)c4cccs4)CC3)c(C#N)cc2c1 | 56* | 124* | 4 | 18* | -30 | YIC counter=16*
SMILES | Runt-CBFb FRET | Runt-SMMHC FRET | Hck-Nef inh | RanGTP-Impb inh | Runt-CBFb TRFRET | others
Cc1cc(-c2nnc(CCC(=O)N3CCN(Cc4cccnc4)CC3)o2)c(C)o1 | -2 | -1 | 8 | 1 | .
CCOC(=O)c1cc2c(=O)n3cccc(C)c3nc2n(CCOC)c1=NC(C)=O | 94* | 87* | 87* | 70* | -3
COc1ccccc1C(=O)N/C(=C\c1cn(S(=O)(=O)N(C)C)c2ccccc12)C(=O)NCCN1CCOCC1 | . | . | . | 0 | .
COc1c(O)c(O)c2oc(-c3ccccc3)cc(=O)c2c1OC | 58* | 53* | 66* | -2 | 65* | Hck-Nef confirm=+
Cn1cnnc1SCC(=O)Nc1ncc(C(F)(F)F)cc1Cl | 1 | -7 | -12 | -4 | .
Cc1nc(-c2ccccc2)nc2sc(C(=O)c3ccc(F)cc3)c(N)c12 | -55 | 72 | -101 | 3 | .
COCCNc1ccc([N+](=O)[O-])cc1C(=O)Nc1cccc(C)n1 | 1 | -6 | 5 | 2 | .
COc1ccc(/C=N/NC(=O)c2cc(O)c(O)c(O)c2)cc1Cn1cc([N+](=O)[O-])cn1 | 54* | 49 | 50* | 9 | -5 | Hck-Nef confirm=i
O=C(O)c1ccc(N/N=C/c2ccc(-c3cccc(Cl)c3)o2)cc1 | 58* | 80* | 53* | 68* | 25 | Hck-Nef confirm=i
CNC(=S)N/N=C/c1c2ccccc2c(Cl)c2ccccc12 | . | . | . | 4 | .
CCCCc1cc(=O)oc2cc(C)cc(O)c12 | . | -44 | -1 | 1 | .
Cc1cc(=O)oc2c(CN3CCCCC3)c(O)c(Cl)cc12 | 62* | 134* | 125* | 9 | -6
C/C(N)=C(/C#N)C(=O)CSc1nc2ccccc2c(=O)n1CCCOC(C)C | -4 | -1 | 1 | 3 | .
CCCn1c(=N)c(C(=O)NCc2ccc3c(c2)OCO3)cc2c(=O)n3cccc(C)c3nc21 | 71* | 99* | 6 | 40* | -24 | YIC counter=15*
Cc1nc2[nH]c(=O)c3c(n2n1)NC1=C(C(=O)CC(C)(C)C1)C3c1ccc(F)cc1 (centres undefined) | 80* | 100* | 1 | 35* | -6 | YIC counter=4.1*
Cc1c(Cc2ccccc2)c(=O)oc2cc(O)ccc12 | 66* | 128* | 139* | 4 | -5
CN(Cc1ccccc1)c1ncc(C=O)s1 | 1 | -4 | -3 | -2 | .
CCOCCCNC(=O)C1(O)c2ccccc2NC(=O)N1c1ccc(Cl)cc1 (centres undefined) | . | . | . | -1 | .
CC(=O)Nc1ccc(S(=O)(=O)N2CCN(C(=O)c3ncoc3-c3ccc(C)cc3)CC2)cc1 | . | . | . | 2 | .
CCCC1C(C#N)=C(N)Oc2cc(C)n(C)c(=O)c21 (centres undefined) | 95* | 97* | 5 | 18* | 63* | YIC counter=>50
CNc1oc(-c2ccccc2)nc1C#N | 0 | -2 | -5 | 0 | .
COc1ccccc1C(CNC(=O)c1cccc(NS(=O)(=O)c2ccc(C)c(F)c2)c1)N1CCCC1 (centres undefined) | . | . | . | 0 | .
O=C(O)CN1C(=O)/C(=C/c2ccc(SCc3ccccc3)o2)SC1=S | 70* | 32 | 73* | . | 4 | Hck-Nef confirm=i

Assay outcomes from PubChem.
